PMC4431946 (Journal of the American Chemical Society, 2015)
Read-outs that look alike come from different tables or passages of the source.

Columns and labels:
rat nNOS [1] = target: T1, rat nNOS (Rattus norvegicus, UniProt P29476); experiment: Irreversible inhibition kinetics; format: biochemical; settings: for time-dependent inactivation of nNOS: result in words
nNOS = nNOS (Rattus norvegicus, UniProt P29476); experiment: LC/MS of amino acid metabolites after inactivation of nNOS by 1; format: biochemical; settings: 56 µM of 1, 37 °C, 3 h
rat nNOS [2] = target: T1, rat nNOS; settings: result in words; reported earlier; cited from earlier work
rat nNOS [3] = target: T1, rat nNOS; experiment: Hemoglobin NO generation assay; format: biochemical
ferric nNOS = ferric nNOS (Rattus norvegicus, UniProt P29476); experiment: Spectral titration of ferric nNOS-H4B; format: binding
Method in brief: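 Ferric full-length rat nNOS-H4B, 5 µM, in 50 mM HEPES pH 7.5 with 100 mM NaCl, titrated by 1–2 µL additions of test compound. Difference spectra recorded from 350–550 nm. Peak (~455 nm) minus trough (400 nm) absorbance plotted against ligand concentration.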

ferrous nNOS = ferrous nNOS (Rattus norvegicus, UniProt P29476); experiment: Spectral titration of dithionite-reduced; format: binding
Method in brief: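 Full-length rat nNOS-H4B reduced with dithionite and desalted under anaerobic conditions in a glovebox. Degassed 50 mM HEPES pH 7.5 with 100 mM NaCl; compound stocks made in degassed buffer. Test compound added in 1–2 µL portions from 1, 5 and 20 mM stocks, totalling <2% of volume. Double-beam scans from 350–600 nm, repeated until stable. Peak (~455 nm) minus trough (410 nm) absorbance fitted with a quadratic function for apparent Ks.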

Chain of ferrous nNOS (P29476 whole entry): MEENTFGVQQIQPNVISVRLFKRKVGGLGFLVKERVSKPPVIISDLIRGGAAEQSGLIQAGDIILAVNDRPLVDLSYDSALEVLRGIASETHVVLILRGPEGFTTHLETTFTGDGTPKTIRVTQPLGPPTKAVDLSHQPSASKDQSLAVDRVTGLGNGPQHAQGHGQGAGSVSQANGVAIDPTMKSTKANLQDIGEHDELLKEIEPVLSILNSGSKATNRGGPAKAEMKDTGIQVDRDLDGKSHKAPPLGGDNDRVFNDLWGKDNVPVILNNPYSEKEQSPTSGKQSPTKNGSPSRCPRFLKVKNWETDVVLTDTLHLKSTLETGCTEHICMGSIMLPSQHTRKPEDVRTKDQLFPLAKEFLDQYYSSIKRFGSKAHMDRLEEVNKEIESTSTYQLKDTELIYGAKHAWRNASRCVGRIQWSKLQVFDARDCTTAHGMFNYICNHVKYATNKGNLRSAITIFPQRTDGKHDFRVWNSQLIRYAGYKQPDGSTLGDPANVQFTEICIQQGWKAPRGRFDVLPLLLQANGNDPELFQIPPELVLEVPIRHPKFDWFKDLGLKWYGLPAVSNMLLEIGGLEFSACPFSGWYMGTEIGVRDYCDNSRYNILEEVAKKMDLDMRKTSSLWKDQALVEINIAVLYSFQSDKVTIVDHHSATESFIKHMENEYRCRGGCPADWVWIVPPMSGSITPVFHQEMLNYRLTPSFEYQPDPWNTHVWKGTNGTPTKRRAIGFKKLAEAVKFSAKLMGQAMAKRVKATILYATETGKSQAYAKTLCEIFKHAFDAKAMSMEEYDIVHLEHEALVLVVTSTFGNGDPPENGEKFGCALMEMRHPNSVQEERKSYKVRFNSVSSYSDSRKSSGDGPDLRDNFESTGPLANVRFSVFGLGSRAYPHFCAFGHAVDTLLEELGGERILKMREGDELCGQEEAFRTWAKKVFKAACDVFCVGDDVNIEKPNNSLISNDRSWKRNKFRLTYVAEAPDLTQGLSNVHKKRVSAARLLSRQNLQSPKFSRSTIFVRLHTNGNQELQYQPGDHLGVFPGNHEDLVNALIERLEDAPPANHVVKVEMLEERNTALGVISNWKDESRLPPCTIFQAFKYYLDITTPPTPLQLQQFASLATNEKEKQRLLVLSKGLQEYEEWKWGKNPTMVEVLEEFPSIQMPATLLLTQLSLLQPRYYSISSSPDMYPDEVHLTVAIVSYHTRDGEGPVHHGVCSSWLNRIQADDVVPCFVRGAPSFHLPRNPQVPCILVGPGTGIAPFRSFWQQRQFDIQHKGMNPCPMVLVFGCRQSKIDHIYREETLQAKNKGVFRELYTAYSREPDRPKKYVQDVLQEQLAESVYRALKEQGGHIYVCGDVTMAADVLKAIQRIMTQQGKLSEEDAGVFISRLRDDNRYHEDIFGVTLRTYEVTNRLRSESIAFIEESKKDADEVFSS
Chain of ferric nNOS (P29476 whole entry): as above

IC50 (rat nNOS [3]) | Ki (rat nNOS [3]) | SMILES | time-dependent inactivation of nNOS (rat nNOS [1]) | other results
 |  | CSCC(=N)NCCC[C@H](N)C(=O)O [compound 1, (S)-2-Amino-5-(2-(methylthio)acetimidamido)pentanoic acid] | inactivator of nNOS | amount of 2 produced from the inactivation of nNOS by 1 (nNOS): Approximately 0.53 µM; time-dependent inactivation of nNOS (rat nNOS [2]): time-dependent irreversible inhibitor of nNOS
461 ± 20 µM | 53 ± 2.4 µM | C[S+]([O-])CC(=N)NCCC[C@H](N)C(=O)O (stereo partly drawn) [compound 2, (2S)-2-Amino-5-(2-(methylsulfinyl)acetimidamido)pentanoic acid] | neither showed time-dependent inactivation | 
507 ± 49 µM | 58.3 ± 5.6 µM | CS(=O)(=O)CC(=N)NCCC[C@H](N)C(=O)O [compound 3, (S)-2-Amino-5-(2-(methylsulfonyl)acetimidamido)pentanoic acid] | neither showed time-dependent inactivation | 
199 ± 7.1 µM | 22.9 ± 0.82 µM | N=C(C=O)NCCC[C@H](N)C(=O)O [compound 4, (S)-2-Amino-5-(2-oxoacetimidamido)pentanoic acid] | neither was a time-dependent inhibitor | 
13 ± 0.67 µM | 1.5 ± 0.08 µM | N=C(CO)NCCC[C@H](N)C(=O)O [compound 5, (S)-2-Amino-5-(2-hydroxyacetimidamido)pentanoic acid] | neither was a time-dependent inhibitor | 
3.64 ± 0.15 µM | 0.42 ± 0.017 µM | N=C(CS)NCCC[C@H](N)C(=O)O [compound 6, (S)-2-Amino-5-(2-mercaptoacetimidamido)pentanoic acid] | time- and concentration-dependent inactivator | Ki (rat nNOS [1]): 2.9 ± 0.2 µM; kinact (rat nNOS [1]): 0.000767 s⁻¹; kinact/KI (rat nNOS [1]): 267 M⁻¹ s⁻¹; inactivation rate (kinact) relative to 1 (rat nNOS [1]; 6 versus 1): about half the inactivation rate; Kd (ferric nNOS): 1.8 ± 0.1 µM; heme ligand type from difference spectra (ferric nNOS; ferric nNOS-H4B): type-II ligand; Kd (ferrous nNOS): 1.6 ± 0.3 µM; heme ligand type from difference spectra (ferrous nNOS; dithionite-reduced nNOS-H4B): still a type-II ligand
